Assay outcomes (PubChem)
The list is not random: actives were taken first. Their share in the collection is about 2.6%.
NadD block – NadD (S. aureus) enzyme inhibition; 360,000 compounds, 0.78% hits; inhibition, % at 20 µM; AID 602399; purified NadD enzyme, colorimetric absorbance read-out; in the data active means inhibition above about 26%
Scp-1 inhibitor – inhibitors of human Scp-1 phosphatase; Recombinant Scp1, phosphopeptide, malachite green phosphate absorbance; inhibition, % at 20 µM; 340,000 compounds, 0.88% hits;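 active means inhibition above about 50% at 20 µM, limit read from the data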
Target sequence (Q9GZU7 76-261 limits assumed): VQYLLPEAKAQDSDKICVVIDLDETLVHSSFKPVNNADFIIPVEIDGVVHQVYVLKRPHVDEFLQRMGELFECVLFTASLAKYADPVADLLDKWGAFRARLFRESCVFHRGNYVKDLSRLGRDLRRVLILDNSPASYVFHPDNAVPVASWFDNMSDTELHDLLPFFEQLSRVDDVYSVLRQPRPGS
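System: SCP-1 catalytic domain; Reagent: Phospho 17-mer peptide substrate; Doses: one concentration, 20 µM, with 1.0% DMSO; Incubation: 45 min room-temperature reaction, 5 min colour, 30 min stabiliser; Signal: Phosphate-binding colour reagent, absorbance read at 630 nm.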
LMPTP inh – blocks human LMPTP phosphatase; AID 651560; 360,000 compounds, 0.22% hits; inhibition, % at 20 µM; recombinant LMPTP-A, OMFP fluorogenic substrate, fluorescence intensity; P24666;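 active means compounds that cut the enzyme signal by at least half of the control window in the single-dose screen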
Target sequence (P24666 whole entry, looked up): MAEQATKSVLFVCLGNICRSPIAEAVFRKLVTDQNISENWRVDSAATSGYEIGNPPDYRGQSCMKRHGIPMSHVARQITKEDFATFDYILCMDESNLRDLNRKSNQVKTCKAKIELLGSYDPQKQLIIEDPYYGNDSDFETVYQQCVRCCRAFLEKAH
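test system = LMPTP-A | amount = 0.625 nM LMPTP-A final | reagent = fluorogenic phosphatase substrate OMFP at 400 µM final | incubation = 50 min at room temperature | benchmarks = no-enzyme low control, uninhibited high control | medium = Bis-Tris pH 6.0, DTT, detergent | signal = fluorescence intensity of OMFP turnover product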
STEP inh – inhibitors of human striatal-enriched phosphatase STEP; 360,000 compounds, 0.25% hits; recombinant STEP, OMFP fluorogenic substrate, fluorescence; P54829; inhibition, % at 20 µM;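 active means inhibition at 20 µM, scaled per plate between control wells, above about 37%, limit read from the data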
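Assay system: isolated STEP enzyme / Timing: 20 min at room temperature, dark / Doses: 20 µM, 1% DMSO / Technique: fluorescence intensity, excitation 480 nm, emission 540 nm / Reagent: fluorogenic phosphatase substrate OMFP at 25 µM final / Measure: percent inhibition scaled to no-enzyme and uninhibited-enzyme controls, plate-pattern corrected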
rCAG RNA binder – molecules binding r(CAG) RNA repeats; r(CAG) RNA repeat, TO-PRO-1 dye displacement fluorescence; inhibition, % at 3 µM; 370,000 compounds, 1.3% hits; AID 651821;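 active means inhibition above the plate cutoff, the mean of all test compounds on that plate plus 3 SD, cut at about 35% in these data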;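 further: higher means more dye released from RNA so lower well fluorescence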
Scp-1 conf – confirmation of human Scp-1 phosphatase inhibitors | AID 540281 | inhibition, % at 20 µM | 2,500 compounds, 61% hits | shares compounds with Scp-1 inhibitor | recombinant SCP-1 catalytic domain, phosphate release, malachite green absorbance
Scp-1 MG ctr – colorimetric interference in Scp-1 counter-screen. shares compounds with Scp-1 inhibitor. apparent inhibition (interference), % at 20 µM. 2,500 tested, under 10 active. Colorimetric interference counterscreen, malachite green absorbance 630 nm;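 further: compounds added after enzyme reaction finished so only phosphate colour detection is probed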
Scp-1 Tm shift – validation of human Scp-1 inhibitors by thermal shift binding; shares compounds with Scp-1 inhibitor; Recombinant SCP1, Sypro Orange thermal shift Tm; thermal shift relative to vanadate control, % at 40 µM; 1,500 compounds, 25% hits; AID 540329;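 active means substances whose mean melting-temperature shift, as a percentage of the reference inhibitor's shift, reaches about 5.3%, limit read from the data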
STEP inh conf – STEP (human) phosphatase inhibition, single concentration confirmation; 520 compounds, 32% hits; inhibition, % at 20 µM; AID 623866; shares compounds with STEP inh; recombinant STEP, OMFP fluorogenic substrate, fluorescence; call rule not given here
NadD inh conf – NadD (S. aureus) inhibition, single concentration confirmation; shares compounds with NadD block; purified S. aureus NadD, colorimetric enzyme assay; inhibition, % at 20 µM; 2,000 compounds, 13% hits; in the data active means inhibition mostly above about 42%, no sharp cut-off; inactive means mostly below about 42%
A number is an active result; 0 = inactive; - = not tested or not shown.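 How the source made its calls, unless noted: active means inhibition of at least 30% at 20 µM; inactive means the rest.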

SMILES | NadD block | Scp-1 inhibitor | LMPTP inh | STEP inh | rCAG RNA binder | Scp-1 conf | Scp-1 MG ctr | Scp-1 Tm shift | NadD inh conf | others
Cc1ccccc1CNC(=O)C1CCC(=O)N(Cc2cccc(F)c2)C1 (stereo not drawn) | 0 | 0 | 0 | 0 | 0 | 0 | 0 | - | -
CCc1c(Cc2cccc(F)c2)ncn1CCc1ccccc1OC | - | - | - | - | 0 | - | - | - | -
Cc1cccc(C)c1NC(=O)C1CCCN1S(=O)(=O)c1ccc2c(c1)n(C)c(=O)c(=O)n2C (stereo not drawn) | 0 | 0 | 0 | 0 | - | 0 | 0 | - | -
O=[N+]([O-])c1ccc(C=NNC(=S)NN=Cc2ccc([N+](=O)[O-])cc2)cc1 | 35 | 88 | 75 | 96 | 0 | 55 | 0 | 12 | 0 | STEP inh conf=0
Cc1ccc(-n2c(SCC(=O)Nc3ccc(S(=O)(=O)Nc4cc(C)nc(C)n4)cc3)nnc2-c2ccncc2)cc1 | - | - | - | - | 0 | - | - | - | -
O=C(N/N=C/c1cn(-c2cccs2)nc1-c1ccccc1)c1ccccc1O | 34 | 72 | 0 | 0 | 0 | 0 | 0 | - | 0
NC(=O)c1cc(S(=O)(=O)NCc2ccc(F)cc2)cs1 | 0 | 0 | 0 | 0 | 0 | - | - | - | -
C[C@H](CO)N1C[C@H](C)[C@@H](CN(C)C(=O)Nc2ccc(C(F)(F)F)cc2)Oc2ccc(NC(=O)c3ccncc3)cc2C1=O | 0 | 77 | 64 | 52 | 0 | 0 | 0 | - | - | STEP inh conf=0
CN(C)c1ccc(NC(=S)NC(=O)/C=C/c2ccc(Cl)cc2)cc1 | 0 | 0 | 0 | 0 | 0 | - | - | - | -
COc1ccc(/C=N/N=C2/NC(=O)C(CC(=O)O)S2)cc1OCc1ccc(Cl)cc1Cl (stereo not drawn) | 36 | 66 | 0 | 80 | 0 | 79 | 0 | 0 | 0 | STEP inh conf=35
CCOC(=O)CC[C@@H]1CC[C@]2(CCCN(Cc3nccn3C)C2)O1 | - | - | - | - | 0 | - | - | - | -
CCOC(=O)CN1C(=O)S/C(=C/c2ccc(OCc3ccc(C(=O)O)cc3)cc2)C1=O | 0 | 93 | 0 | 78 | 0 | 67 | 0 | 0 | - | STEP inh conf=50
O=C(/C=C/c1cccc([N+](=O)[O-])c1)Nc1ccc(NC(=O)c2cccs2)cc1 | 0 | 75 | 56 | 45 | 0 | 74 | 0 | 15 | - | STEP inh conf=0
COc1ccc(OC)c(NC(=S)N2CCN(c3ccccn3)CC2)c1 | 0 | 0 | 0 | 0 | 0 | - | - | - | -
O=S1(=O)c2c(cccc2N2CCC[C@@H]2CO)O[C@H]2CCN1C2 | - | - | - | - | 0 | - | - | - | -
Cc1c2cnn(CC(=O)Nc3c(F)c(F)cc(F)c3F)c(=O)c2c(C)n1Cc1ccccc1F | 31.7 | 69.1 | 0 | 0 | 0 | 76.7 | 0 | 7.2 | 0
O=C1Nc2ccccc2C1=Nc1ccc(S(=O)(=O)Nc2nccs2)cc1 | 53.8 | 80.0 | 0 | 0 | 48.2 | 73.0 | 0 | 12.7 | 74.0
C=CCN1[C@@H](C)[C@@H](c2ccccc2)Oc2c(Cl)cccc2S1(=O)=O | - | - | - | - | 0 | - | - | - | -
Cc1cccc2sc(NC(=O)C3CCN(S(=O)(=O)c4cc([N+](=O)[O-])ccc4Cl)CC3)nc12 | 46 | 80 | 0 | 0 | 0 | 54 | 0 | 12 | 0
CCCCC(=O)Nc1ccc(C(=O)NNC(=O)c2ccc(C)c(Br)c2)cc1 | 0 | 102 | 78 | 74 | 0 | 71 | 0 | 0 | - | STEP inh conf=40
COC(=O)c1cccc(Cn2ccc3ccc(-c4ccc5ccn(C(=O)C6CCC6)c5c4)cc32)c1 | - | - | - | - | 0 | - | - | - | -
C/C(=N\NC(=O)c1cccc(N/N=C(\C)c2ccco2)c1)c1ccco1 | 38.1 | 60.9 | 0 | 0 | 0 | 61.7 | 0 | 6.1 | 0
CN(C)c1ccc(NC(=O)CSc2nnc(-c3ccco3)c(-c3ccco3)n2)cc1 | 0 | 0 | 0 | 0 | 0 | - | - | - | -
C=CCN(C)CC#CCCCCl | - | - | - | - | 0 | - | - | - | -
N/C(=N\NC(=O)c1ccc(F)cc1)c1cc2ccccc2oc1=O | 0 | 0 | 0 | 0 | 0 | - | - | - | -
